# Experimental data: article PMC8263925 (The Journal of General Physiology, 2021)
# Numbering of substitutions follows the chain as printed.
# Key:
# Hv1 WT [1] = biological target: T1, Hv1 WT (Homo sapiens, UniProt Q96D96); type: cell-based
# T1 sequence (Q96D96 1-273): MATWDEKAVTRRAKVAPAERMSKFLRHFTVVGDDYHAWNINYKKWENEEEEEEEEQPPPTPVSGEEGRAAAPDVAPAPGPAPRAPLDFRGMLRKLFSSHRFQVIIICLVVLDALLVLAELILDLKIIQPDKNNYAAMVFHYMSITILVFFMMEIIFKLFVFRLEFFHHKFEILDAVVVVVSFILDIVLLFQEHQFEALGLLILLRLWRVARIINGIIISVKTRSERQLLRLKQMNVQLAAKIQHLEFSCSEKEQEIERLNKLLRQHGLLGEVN
# Procedure, shortened: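 WT channel in inside-out oocyte patches, symmetric pH 6.0, 22 ± 1°C. Holding −40 mV, depolarization to +120 mV; relative depolarization time td/(tr + td) of 0.1, 0.2, 0.3 or 0.5. 50 µM perfused into bath, then washed out. End-pulse current normalized. Decay fitted double-exponentially (τfast, τslow, weights, c∞); recovery fitted single-exponentially. n = 7, 7, 5, 8 per RDT; SEM.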
# Hv1 WT [2] = biological target: T1, Hv1 WT; experiment: G-V; type: cell-based
# Procedure, shortened: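 Oocytes expressing WT channel (mRNA injected 1–3 d before). Inside-out patches at 22 ± 1°C; bath and pipette 100 mM Mes, 30 mM TEA methanesulfonate, 5 mM TEA chloride, 5 mM EGTA, pH 6.0. Steps to −20 to +130 mV, tails at −40 mV, with or without 50 µM in bath. G = (Itest − Itail)/(Vtest − Vtail), rundown-corrected via reference step. Boltzmann fit gave V1/2 and slope. ≥5 patches, SEM.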
# monomeric Hv1 = biological target: T2, monomeric Hv1 (Homo sapiens, UniProt Q96D96); experiment: Inside-out patch time course of inhibition, monomeric Hv1 chimera; type: cell-based; settings: 50 µM
# T2 sequence (Q96D96 97-227 limits assumed): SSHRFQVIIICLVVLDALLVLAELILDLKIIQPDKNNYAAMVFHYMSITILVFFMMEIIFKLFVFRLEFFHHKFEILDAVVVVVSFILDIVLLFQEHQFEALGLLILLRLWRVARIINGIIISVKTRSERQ
# Hv1 E153C = biological target: T3, Hv1 E153C (Homo sapiens, UniProt Q96D96, E153C); experiment: Inside-out patch time course of inhibition, mutant channel; type: cell-based
# T3 sequence (Q96D96 1-273 E153C): T1 sequence (Q96D96 1-273) with E153C
# Procedure, shortened: (§1)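 Xenopus oocytes injected with mutant-channel mRNA 1–3 d earlier, kept at 18°C in ND96. Inside-out patches at 22 ± 1°C in symmetric Mes/TEA solutions, pH 6.0. Held at −40 mV and pulsed to +120 mV at relative depolarization time 0.2 (3 s/15 s). 50 µM perfused into bath. End-pulse current leak- and rundown-corrected. Decay fitted double-exponentially (τfast, τslow, cfast, cslow); washout recovery single-exponentially (τoff).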
# Hv1 E171Q = biological target: T4, Hv1 E171Q (Homo sapiens, UniProt Q96D96, E171Q); experiment: as above; type: cell-based; settings: 50 µM
# T4 sequence (Q96D96 1-273 E171Q): T1 sequence (Q96D96 1-273) with E171Q
# Procedure, shortened: as §1
# Hv1 D185A = biological target: T5, Hv1 D185A (Homo sapiens, UniProt Q96D96, D185A); experiment: as above; type: cell-based; settings: 50 µM
# T5 sequence (Q96D96 1-273 D185A): T1 sequence (Q96D96 1-273) with D185A
# Procedure, shortened: as §1
# Hv1 R208K = biological target: T6, Hv1 R208K (Homo sapiens, UniProt Q96D96, R208K); experiment: as above; type: cell-based; settings: 50 µM; fast component not resolved from slow component
# T6 sequence (Q96D96 1-273 R208K): T1 sequence (Q96D96 1-273) with R208K
# Procedure, shortened: as §1
# Hv1 WT [3] = biological target: T1, Hv1 WT; experiment: Kinetic simulation of HIF-mediated inhibition, four-state model S; settings: room temperature, closed VSD
# [4] = 50 μM, double-exponential fit, RDT 0.1-0.5
smiles,measurement,setting,value
"Cc1[nH]c(N)nc1CCC(=O)c1cc(F)cc(F)c1 [HIF, 3-(2-amino-5-methyl-1H-imidazol-4-yl)-1-(3,5-difluorophenyl)propan-1-one]","relative contribution of the slow component, cslow / (cfast + cslow)","Hv1 WT [1]; 50 μM, RDT = 0.2",0.51
same,"τfast, time constant of fast component of inhibition",Hv1 WT [1]; [4],< 5 s
same,"τslow, time constant of slow component of inhibition",Hv1 WT [1]; [4],> 40 s
same,"τslow, RDTon = 0.1/τslow, RDTon = 0.5","Hv1 WT [1]; 50 μM, experimental",1.15 ± 0.20
same,"τoff, recovery from inhibition","Hv1 WT [1]; after 50 µM, RDT = 0.2",94 ± 7 s
same,"τoff, time constant of recovery from inhibition","Hv1 WT [1]; after 50 μM, single-exponential fit, RDT 0.1-0.5",≥ 80 s
same,shift to more positive potentials in the V1/2 of activation,"Hv1 WT [2]; 50 μM, pHi = pHo = 6.0",~15 mV
same,slope of G-V curve in the presence of inhibitor,"Hv1 WT [2]; 50 µM, pHi = pHo = 6.0 (11 ± 1 without HIF)",13 ± 1 mV
same,V1/2 of G-V curve in the presence of inhibitor,"Hv1 WT [2]; 50 µM, pHi = pHo = 6.0 (53 ± 3 mV without HIF)",68 ± 2 mV
same,extent of inhibition compared with WT,monomeric Hv1,not reduced
same,total extent of inhibition vs WT,Hv1 E153C; 50 µM,did not decrease
same,"relative contribution of the slow component, cslow / (cfast + cslow)","Hv1 E153C; 50 μM, RDT = 0.2",0.80
same,"τoff, recovery from inhibition","Hv1 E153C; after 50 µM, RDT = 0.2",294 ± 57 s
same,reduction of the extent of inhibition vs WT,Hv1 E171Q,46%
same,τslow,Hv1 E171Q; too slow to be accurately quantified,> 200 s
same,effect of mutation on extent or time course of inhibition,Hv1 D185A,did not appreciably affect
same,extent of inhibition compared with WT,Hv1 R208K,slightly increased
same,energy barriers to cross in and out of site 2,Hv1 WT [3],~20 kcal/mol
